From publication PMC7115683 (European Journal of Medicinal Chemistry, 2013)

Columns and labels:
[1] = tested on: P. falciparum (CQ^S) D10 strain; experiment: In vitro antimalarial activity, parasite lactate dehydrogenase assay, D10 strain; type: cell-based; conditions: Plasmodium falciparum, D10, read-out: D10 IC50
[2] = tested on: P. falciparum (CQ^R) Dd2 strain; experiment: In vitro antimalarial activity, Dd2 strain; type: cell-based, Plasmodium falciparum
[3] = Monomeric heme binding, UV-visible titration and Job's plot; conditions: association constant, HypSpec
Outline: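 UV–visible titration of test compound with monomeric heme at pH 7.4 (HEPES) and at food-vacuole pH 5.6 (MES), 1 cm cuvette at 25 °C. Association constants (log K) derived from the titration curves by non-linear least-squares fitting in HypSpec.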

[4] = μ-oxo heme binding, UV-visible titration and Job's plot; conditions: pH 5.8; association constant, HypSpec
Outline: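 UV–visible titration of test compound with μ-oxo heme at pH 5.8, plus Job plot (absorbance ratio A/A0 against mole fraction of test compound). Binding constant (log K) computed with HypSpec.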

Feline herpes virus = experiment: Anti-Feline Herpes Virus activity in CRFK cell cultures; type: cell-based; conditions: for EC50: CRFK, read-out: EC50 Feline herpes virus
CT DNA [5] = experiment: CT DNA binding, fluorescence titration; conditions: emission band at 380 nm upon addition of CT DNA
Outline: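 Steady-state fluorescence at ambient temperature. Test compound (17.1 μM) in buffered methanol titrated with CT DNA (0.5–150 μM). Excitation 330 nm, emission monitored at 376 nm.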

CT DNA [6] = experiment: CT DNA binding, UV spectrophotometry titration; conditions: both absorptions (255 and 330 nm), CT-DNA addition
Outline: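 Test compound (30 μM) in buffered methanol titrated with CT-DNA (4–200 μM). UV–visible spectra recorded 200–1100 nm in a 1 cm quartz cuvette, cell holder at 25 °C. Changes followed at the 255 nm and 330 nm absorption bands.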

[7] = tested on: Madin Darby canine kidney (MDCK) cells; conditions: 50% cytotoxic concentration, MTS assay
[8] = tested on: Feline corona virus (FIPV); experiment: Anti-Feline Corona Virus activity in CRFK cell cultures; type: cell-based; conditions: HHA, UDA
[9] = tested on: Crandell-Rees Feline Kidney (CRFK) cell cultures; conditions: MTS assay, HHA, UDA

CCN(CC)CCCC(C)Nc1ccnc2cc(Cl)ccc12 (stereo not drawn) [CQ, Chloroquine]
IC50 [1]: 0.035 µM
IC50 ([2]; Plasmodium falciparum, DD2, read-out: Dd2 IC50): 0.222 µM
Monomeric heme, log K ± σ ([3]; pH 5.6 (MES buffer)): 4.65 ± 0.052
Monomeric heme, log K ± σ ([3]; pH 7.4 (HEPES buffer)): 5.15 ± 0.176
μ-oxoheme, log K ± σ [4]: 5.58 ± 0.006

COC(=O)c1c(C)nc(NCCCNc2ccnc3cc(Cl)ccc23)nc1-c1ccccc1 [Compound 5a, Methyl 2-(3-((7-chloroquinolin-4-yl)amino)propylamino)-4-methyl-6-phenylpyrimidine-5-carboxylate]
EC50 (Feline herpes virus): > 20 µM

Cc1nc(NCCCCNc2ccnc3cc(Cl)ccc23)nc(-c2ccccc2)c1C(=O)OC(C)C [Compound 5b, i-Propyl 2-(4-((7-chloroquinolin-4-yl)amino)butylamino)-4-methyl-6-phenylpyrimidine-5-carboxylate]
shift in emission band (CT DNA [5]): 80 nm
EC50 (Feline herpes virus): > 20 µM
fold increase in antimalarial activity than the standard CQ ([2]; CQ^R strain of P. falciparum): 2 fold
bathochromic shift (CT DNA [6]): ~3 nm

CCOC(=O)c1c(C)nc(NCCCCNc2ccnc3cc(Cl)ccc23)nc1-c1ccccc1[N+](=O)[O-] [Compound 5c, Ethyl 2-(4-((7-chloroquinolin-4-yl)amino)butylamino)-4-methyl-6-(2-nitrophenyl)pyrimidine-5-carboxylate]
EC50 (Feline herpes virus): > 100 µM

CCOC(=O)c1c(C)nc(OCCCNc2ccnc3cc(Cl)ccc23)nc1-c1ccccc1 [Compound 5d, Ethyl 2-(3-((7-chloroquinolin-4-yl)amino)propoxy)-4-methyl-6-phenylpyrimidine-5-carboxylate]
EC50 (Feline herpes virus): > 100 µM

CCOC(=O)c1c(C)nc(NCCCCNc2ccnc3cc(Cl)ccc23)nc1-c1ccc(Cl)cc1 [Compound 5e, Ethyl 4-(4-chlorophenyl)-2-(4-((7-chloroquinolin-4-yl)amino)butylamino)-6-methylpyrimidine-5-carboxylate]
EC50 (Feline herpes virus): > 100 µM

CCOC(=O)c1c(C)nc(NCCCCNc2ccnc3cc(Cl)ccc23)nc1-c1ccc(F)cc1 [Compound 5f, Ethyl 4-(4-fluorophenyl)-2-(4-((7-chloroquinolin-4-yl)amino)butylamino)-6-methylpyrimidine-5-carboxylate]
EC50 (Feline herpes virus): > 100 µM

Ethyl 2-(3-((7-chloroquinolin-4-yl)amino)propylamino)-4-methylpyrimidine-5-carboxylate [Compound 5g]
CC50 [7]: 10.3 µM

B1: UDA: reference agent in the CRFK antiviral assay, values in μg/ml; not explained in the paper (protein, UniProt P11218 24-372, looked up)
Lectin/endochitinase 1: QRCGSQGGGGTCPALWCCSIWGWCGDSEPYCGRTCENKCWSGERSDHRCGAAVGNPPCGQDRCCSVHGWCGGGNDYCSGSKCQYRCSSSVRGPRVALSGNSTANSIGNVVVTEPLFDQMFSHRKDCPSQGFYSYHSFLVAAESFPAFGTIGDVATRKREVAAFLAHISQATSGERSDVENPHAWGLCHINTTTVTENDFCTSSDWPCAAGKKYSPRGPIQLTHNFNYGLAGQAIGEDLIQNPDLVEKDPIISFKTALWFWMSQHDNKPSCHDIVLNANSAANRIPNKGVIGNIISRAFGHDDFAVRSSSIGFYKRYCDMLGVSYGHDLKYWFDNTPSSEFQRIQMRVAA
EC50 Feline herpes virus (Feline herpes virus; CRFK cell cultures, HHA, UDA): 1.0 µg/mL
EC50 Feline corona virus (FIPV) [8]: 1.6 µg/mL
CC50 [9]: 63.2 µg/mL
